Broadly, the MIC is the lowest concentration found to suppress growth. A lower MIC goes with a more susceptible organism.

Results on eight molecules are retold here after ChEMBL document CHEMBL2040749, “Novel polycyclic 'cage'-1,2-diamines as potential anti-tuberculosis agents” (2012).

Molecules are shown by their SMILES.

This test relates to Mycobacterium tuberculosis. The test can be described thus: Antitubercular activity against Mycobacterium tuberculosis H37Rv ATCC 25177after 21 days by BACTEC MGIT 960 method. In kind it is functional. The note with it: 504 h. A digest of the protocol: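 Compounds dissolved in 100% methanol (10 mg/mL stock), sonicated, filter-sterilised, diluted in sterile water; twofold serial dilutions, working range 8 to 0.125 µg/mL. Strains grown in Middlebrook 7H9 + OADC at 37 °C; inoculum adjusted to McFarland 1, diluted tenfold to 10^5 CFU/mL into MGIT tubes. Drug-free control received a 1:100 inoculum. MIC is the lowest dilution negative when the control turns positive. Triplicate.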
`CC(C)=CCC/C(C)=C/CNCCN1[C@H]2C3C4CC5C6C4C2C6[C@@]1(O)C53.Cl.Cl` (mixture of isomers) returned an MIC of 1 µg/mL. The same measure for `CC(C)=CCC/C(C)=C/CNCCNC1C2C3CC4C5CC(C42)C1C53.Cl.Cl` (racemic): 0.5 µg/mL; for `CC(C)=CCC/C(C)=C/CNCCN[C@]12O[C@H]3C4C5CC(C6C5C3C61)C42.Cl.Cl` (mixture of isomers): 1 µg/mL.

In turn, `CC(C)=CCC/C(C)=C/CNCCN[C@@H]1C2C3CC4C5C3CC2C5C41.Cl.Cl` (mixture of isomers) yielded an MIC of 1 µg/mL. For `CC(C)=CCC/C(C)=C/CNCCNC1C2CC3CC(C2)CC1C3.Cl.Cl` (stereo not drawn) the value was 0.5 µg/mL; for `CC(C)=CCC/C(C)=C/CNC(=O)CN1[C@H]2C3C4CC5C6C4C2C6[C@@]1(O)C53` (mixture of isomers), 1 µg/mL; for `CC(C)=CCC/C(C)=C/CNCCN[C@@H]1C2C3CC4C5C3C1C5[C@@H](O)C42.Cl.Cl` (mixture of isomers), 0.5 µg/mL.

`CC(C)=CCC/C(C)=C/CNCC(=O)N[C@]12O[C@H]3C4C5CC(C6C5C3C61)C42` (mixture of isomers) had an MIC of 1 µg/mL.
